ChEMBL document CHEMBL2384952, “Synthesis, antifungal and cytotoxic activities of 2-aryl-3-((piperidin-1-yl)ethyl)thiazolidinones” (Eur J Med Chem, 2013)
Converted amounts (≈) assume the structure as drawn.

What was measured:
[1] = system: Meyerozyma guilliermondii; test: Antifungal activity against Candida guilliermondii after 48 hrs by CLSI M27A3 broth microdilution method; format: functional
Procedure, shortened: (§1)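 Yeasts were kept on Sabouraud dextrose agar and subcultured at 35 °C for at least 2 days. They were suspended in saline to McFarland 0.5 and diluted in RPMI. Ten successive dilutions were made from a 1.6 mg/mL DMSO stock per CLSI broth microdilution, then incubated at 37 °C for 48 h. Growth was read visually against a growth-control well, and MIC is the lowest concentration inhibiting growth.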

[2] = system: Vero; test: Cytotoxicity against African green monkey Vero cells at 25 ug/mL by neutral red dye uptake assay relative to control; format: cell-based; conditions: chlorocebus sabaeus
Procedure, shortened: (§2)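 Vero cells (over 99% viable by trypan blue exclusion) were exposed to serial compound dilutions in E-MEM, with fresh E-MEM as negative control, for 72 h at 37 °C, 5% CO2. Cells were then given 3.3 mg/L neutral red for 2 h, and the dye was extracted with 50% ethanol/1% acetic acid. A540 was read, and viability was calculated as treated/control absorbance × 100.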

[3] = system: Vero; test: Cytotoxicity against African green monkey Vero cells at 98 ug/mL by neutral red dye uptake assay relative to control; format: cell-based; conditions: chlorocebus sabaeus; procedure, shortened: as §2
[4] = system: Geotrichum; test: Antifungal activity against Geotrichum species after 48 hrs by CLSI M27A3 broth microdilution method; format: functional; procedure, shortened: as §1
[5] = system: Vero; test: Cytotoxicity against African green monkey Vero cells at 3150 ug/mL by neutral red dye uptake assay relative to control; format: cell-based; conditions: chlorocebus sabaeus; procedure, shortened: as §2
[6] = system: Vero; test: Cytotoxicity against African green monkey Vero cells at 787 ug/mL by neutral red dye uptake assay relative to control; format: cell-based; conditions: chlorocebus sabaeus; procedure, shortened: as §2
[7] = system: Vero; test: Cytotoxicity against African green monkey Vero cells at 394 ug/mL by neutral red dye uptake assay relative to control; format: cell-based; conditions: chlorocebus sabaeus; procedure, shortened: as §2
[8] = system: Trichosporon asahii; test: Antifungal activity against Trichosporon asahii after 48 hrs by CLSI M27A3 broth microdilution method; format: functional; procedure, shortened: as §1
[9] = system: Candida albicans; test: Antifungal activity against Candida albicans after 48 hrs by CLSI M27A3 broth microdilution method; format: functional; procedure, shortened: as §1
[10] = system: Vero; test: Cytotoxicity against African green monkey Vero cells at 12.3 ug/mL by neutral red dye uptake assay relative to control; format: cell-based; conditions: chlorocebus sabaeus; procedure, shortened: as §2
[11] = system: Vero; test: Cytotoxicity against African green monkey Vero cells at 1575 ug/mL by neutral red dye uptake assay relative to control; format: cell-based; conditions: chlorocebus sabaeus; procedure, shortened: as §2
[12] = system: Papiliotrema laurentii; test: Antifungal activity against Cryptococcus laurentii after 48 hrs by CLSI M27A3 broth microdilution method; format: functional; procedure, shortened: as §1
[13] = system: Rhodotorula; test: Antifungal activity against Rhodotorula species after 48 hrs by CLSI M27A3 broth microdilution method; format: functional; procedure, shortened: as §1
[14] = system: Vero; test: Cytotoxicity against African green monkey Vero cells at 49 ug/mL by neutral red dye uptake assay relative to control; format: cell-based; conditions: chlorocebus sabaeus; procedure, shortened: as §2
[15] = system: Candida parapsilosis; test: Antifungal activity against Candida parapsilosis after 48 hrs by CLSI M27A3 broth microdilution method; format: functional; conditions: Lodderomyces parapsilosis; procedure, shortened: as §1
[16] = system: Vero; test: Cytotoxicity against African green monkey Vero cells at 197 ug/mL by neutral red dye uptake assay relative to control; format: cell-based; conditions: chlorocebus sabaeus; procedure, shortened: as §2
[17] = system: Rhodotorula; test: Ratio of fluconazole MIC to compound MIC for Rhodotorula species; format: functional
[18] = system: Rhodotorula; test: Ratio of fluconazole MFC to compound MFC for Rhodotorula species; format: functional

## O=C1CSC(c2ccccc2F)N1CCN1CCCCC1 (stereo not drawn)
[1]
  MFC: 133 µg/mL (≈ 431 µM)
  MIC: 133 µg/mL (≈ 431 µM)
[2]
  Cell viability: 100%
[3]
  Cell viability: 82%
[4]
  MFC: > 400 µg/mL
  MIC: > 400 µg/mL
[5]
  Cell viability: 10%
[6]
  Cell viability: 10%
[7]
  Cell viability: 45%
[8]
  MFC: > 400 µg/mL
  MIC: > 400 µg/mL
[9]
  MFC: 100 µg/mL (≈ 324 µM)
  MIC: 100 µg/mL (≈ 324 µM)
[10]
  Cell viability: 100%
[11]
  Cell viability: 10%
[12]
  MFC: 100 µg/mL (≈ 324 µM)
  MIC: 100 µg/mL (≈ 324 µM)
[13]
  MFC: 36 µg/mL (≈ 117 µM)
  MIC: 36 µg/mL (≈ 117 µM)
[14]
  Cell viability: 95%
[15]
  MFC: 100 µg/mL (≈ 324 µM)
  MIC: 100 µg/mL (≈ 324 µM)
[16]
  Cell viability: 65%

## O=C1CSC(c2cccc(F)c2)N1CCN1CCCCC1 (stereo not drawn)
[1]
  MFC: 100 µg/mL (≈ 324 µM)
  MIC: 100 µg/mL (≈ 324 µM)
[2]
  Cell viability: 100%
[3]
  Cell viability: 92%
[4]
  MFC: > 400 µg/mL
  MIC: > 400 µg/mL
[5]
  Cell viability: 13%
[6]
  Cell viability: 27%
[7]
  Cell viability: 60%
[8]
  MFC: > 400 µg/mL
  MIC: > 400 µg/mL
[9]
  MFC: 150 µg/mL (≈ 486 µM)
  MIC: 150 µg/mL (≈ 486 µM)
[10]
  Cell viability: 100%
[11]
  Cell viability: 17%
[12]
  MFC: 100 µg/mL (≈ 324 µM)
  MIC: 100 µg/mL (≈ 324 µM)
[13]
  MFC: 33.5 µg/mL (≈ 109 µM)
  MIC: 33.5 µg/mL (≈ 109 µM)
[14]
  Cell viability: 97%
[15]
  MFC: 100 µg/mL (≈ 324 µM)
  MIC: 100 µg/mL (≈ 324 µM)
[16]
  Cell viability: 84%

## O=C1CSC(c2ccc(F)cc2)N1CCN1CCCCC1 (stereo not drawn)
[1]
  MFC: 100 µg/mL (≈ 324 µM)
  MIC: 100 µg/mL (≈ 324 µM)
[2]
  Cell viability: 100%
[3]
  Cell viability: 87%
[4]
  MFC: 50 µg/mL (≈ 162 µM)
  MIC: 50 µg/mL (≈ 162 µM)
[5]
  Cell viability: 11%
[6]
  Cell viability: 17%
[7]
  Cell viability: 52%
[8]
  MFC: 100 µg/mL (≈ 324 µM)
  MIC: 100 µg/mL (≈ 324 µM)
[9]
  MFC: 45 µg/mL (≈ 146 µM)
  MIC: 45 µg/mL (≈ 146 µM)
[10]
  Cell viability: 100%
[11]
  Cell viability: 14%
[12]
  MFC: 100 µg/mL (≈ 324 µM)
  MIC: 100 µg/mL (≈ 324 µM)
[13]
  MFC: 25 µg/mL (≈ 81.1 µM)
  MIC: 25 µg/mL (≈ 81.1 µM)
[14]
  Cell viability: 100%
[15]
  MFC: 100 µg/mL (≈ 324 µM)
  MIC: 100 µg/mL (≈ 324 µM)
[16]
  Cell viability: 73%

## O=C1CSC(c2ccccc2Cl)N1CCN1CCCCC1 (stereo not drawn)
[1]
  MFC: 100 µg/mL (≈ 308 µM)
  MIC: 100 µg/mL (≈ 308 µM)
[2]
  Cell viability: 100%
[3]
  Cell viability: 94%
[4]
  MFC: 50 µg/mL (≈ 154 µM)
  MIC: 50 µg/mL (≈ 154 µM)
[5]
  Cell viability: 22%
[6]
  Cell viability: 38%
[7]
  Cell viability: 31%
[8]
  MFC: 66.5 µg/mL (≈ 205 µM)
  MIC: 66.5 µg/mL (≈ 205 µM)
[9]
  MFC: 75 µg/mL (≈ 231 µM)
  MIC: 75 µg/mL (≈ 231 µM)
[10]
  Cell viability: 100%
[11]
  Cell viability: 16%
[12]
  MFC: 100 µg/mL (≈ 308 µM)
  MIC: 100 µg/mL (≈ 308 µM)
[13]
  MFC: 33 µg/mL (≈ 102 µM)
  MIC: 33 µg/mL (≈ 102 µM)
[14]
  Cell viability: 100%
[15]
  MFC: 100 µg/mL (≈ 308 µM)
  MIC: 100 µg/mL (≈ 308 µM)
[16]
  Cell viability: 71%

## O=C1CSC(c2cccc(Cl)c2)N1CCN1CCCCC1 (stereo not drawn)
[1]
  MFC: 100 µg/mL (≈ 308 µM)
  MIC: 100 µg/mL (≈ 308 µM)
[2]
  Cell viability: 100%
[3]
  Cell viability: 100%
[4]
  MFC: 50 µg/mL (≈ 154 µM)
  MIC: 50 µg/mL (≈ 154 µM)
[5]
  Cell viability: 15%
[6]
  Cell viability: 31%
[7]
  Cell viability: 45%
[8]
  MFC: 100 µg/mL (≈ 308 µM)
  MIC: 100 µg/mL (≈ 308 µM)
[9]
  MFC: 62 µg/mL (≈ 191 µM)
  MIC: 62 µg/mL (≈ 191 µM)
[10]
  Cell viability: 100%
[11]
  Cell viability: 20%
[12]
  MFC: 100 µg/mL (≈ 308 µM)
  MIC: 100 µg/mL (≈ 308 µM)
[13]
  MFC: 25 µg/mL (≈ 77 µM)
  MIC: 25 µg/mL (≈ 77 µM)
[14]
  Cell viability: 100%
[15]
  MFC: 100 µg/mL (≈ 308 µM)
  MIC: 100 µg/mL (≈ 308 µM)
[16]
  Cell viability: 77%

## O=C1CSC(c2ccc(Cl)cc2)N1CCN1CCCCC1 (stereo not drawn)
[1]
  MFC: 100 µg/mL (≈ 308 µM)
  MIC: 100 µg/mL (≈ 308 µM)
[2]
  Cell viability: 84%
[3]
  Cell viability: 74%
[4]
  MFC: 50 µg/mL (≈ 154 µM)
  MIC: 50 µg/mL (≈ 154 µM)
[5]
  Cell viability: 11%
[6]
  Cell viability: 15%
[7]
  Cell viability: 28%
[8]
  MFC: 50 µg/mL (≈ 154 µM)
  MIC: 50 µg/mL (≈ 154 µM)
[9]
  MFC: 62 µg/mL (≈ 191 µM)
  MIC: 62 µg/mL (≈ 191 µM)
[10]
  Cell viability: 90%
[11]
  Cell viability: 13%
[12]
  MFC: 100 µg/mL (≈ 308 µM)
  MIC: 100 µg/mL (≈ 308 µM)
[13]
  MFC: 50 µg/mL (≈ 154 µM)
  MIC: 50 µg/mL (≈ 154 µM)
[14]
  Cell viability: 84%
[15]
  MFC: 100 µg/mL (≈ 308 µM)
  MIC: 100 µg/mL (≈ 308 µM)
[16]
  Cell viability: 68%

## COc1ccccc1C1SCC(=O)N1CCN1CCCCC1 (stereo not drawn)
[1]
  MFC: 100 µg/mL (≈ 312 µM)
  MIC: 100 µg/mL (≈ 312 µM)
[2]
  Cell viability: 100%
[3]
  Cell viability: 100%
[4]
  MFC: 41.5 µg/mL (≈ 130 µM)
  MIC: 41.5 µg/mL (≈ 130 µM)
[5]
  Cell viability: 5%
[6]
  Cell viability: 30%
[7]
  Cell viability: 67%
[8]
  MFC: 50 µg/mL (≈ 156 µM)
  MIC: 50 µg/mL (≈ 156 µM)
[9]
  MFC: 100 µg/mL (≈ 312 µM)
  MIC: 100 µg/mL (≈ 312 µM)
[10]
  Cell viability: 100%
[11]
  Cell viability: 17%
[17]
  Ratio: 1.6
[12]
  MFC: 100 µg/mL (≈ 312 µM)
  MIC: 100 µg/mL (≈ 312 µM)
[13]
  MFC: 16.5 µg/mL (≈ 51.5 µM)
  MIC: 16.5 µg/mL (≈ 51.5 µM)
[14]
  Cell viability: 100%
[18]
  Ratio: 1.6
[15]
  MFC: 100 µg/mL (≈ 312 µM)
  MIC: 100 µg/mL (≈ 312 µM)
[16]
  Cell viability: 72%
